# In the M2OR odorant receptor database:
# Tests used:
# Details in all cases: stereoisomer not certain
# OR2M5 G255A = test system: OR2M5 G255A
# Outline: (§1)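 Transient luciferase assays in mammalian cell lines were common, though methods varied by source. The values come from published papers and their supplementary material, with extra details from the original authors when needed. Responsive refers to a measured signal the original authors judged statistically different from baseline, and non-responsive (inactive) to the remainder.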
# OR2M5 L273M = test system: OR2M5 L273M
# Outline: as §1
# OR2M5 M154T = test system: OR2M5 M154T
# Outline: as §1
# OR2M5 S119A = test system: OR2M5 S119A
# Outline: as §1
# [1] = test system: OR2M5 V105T A156G A160V G255A
# Outline: as §1
# [2] = test system: OR2M5 V105T A156G G255A L273M
# Outline: as §1
# OR2M5 V105T A156G G255A = test system: OR2M5 V105T A156G G255A
# Outline: as §1
# [3] = test system: OR2M5 V105T A156G V198I G255A
# Outline: as §1
# OR2M5 V105T A156G = test system: OR2M5 V105T A156G
# Outline: as §1
# OR2M5 V105T G255H = test system: OR2M5 V105T G255H
# Outline: as §1
# OR2M5 V105T M154T G255A = test system: OR2M5 V105T M154T G255A
# Outline: as §1
# [4] = test system: OR2M5 V105T S119A A156G G255A
# Outline: as §1
# OR2M5 V105T = test system: OR2M5 V105T
# Outline: as §1
# OR2M5 V198I = test system: OR2M5 V198I
# Outline: as §1
# OR2M7 (Homo sapiens) = target: T1, OR2M7 (Homo sapiens) (UniProt Q8NG81)
# T1 sequence (whole entry): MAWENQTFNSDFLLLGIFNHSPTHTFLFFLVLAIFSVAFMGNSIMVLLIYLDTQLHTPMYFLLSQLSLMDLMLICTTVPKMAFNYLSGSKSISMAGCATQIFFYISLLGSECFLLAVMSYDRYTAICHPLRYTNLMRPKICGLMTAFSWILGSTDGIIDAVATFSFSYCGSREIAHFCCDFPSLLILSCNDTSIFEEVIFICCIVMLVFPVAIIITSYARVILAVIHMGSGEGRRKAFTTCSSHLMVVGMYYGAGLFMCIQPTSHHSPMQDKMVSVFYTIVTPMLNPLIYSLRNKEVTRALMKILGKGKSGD
# Outline: as §1
# OR2S2 (Homo sapiens) = target: T2, OR2S2 (Homo sapiens) (UniProt Q9NQN1)
# T2 sequence (whole entry): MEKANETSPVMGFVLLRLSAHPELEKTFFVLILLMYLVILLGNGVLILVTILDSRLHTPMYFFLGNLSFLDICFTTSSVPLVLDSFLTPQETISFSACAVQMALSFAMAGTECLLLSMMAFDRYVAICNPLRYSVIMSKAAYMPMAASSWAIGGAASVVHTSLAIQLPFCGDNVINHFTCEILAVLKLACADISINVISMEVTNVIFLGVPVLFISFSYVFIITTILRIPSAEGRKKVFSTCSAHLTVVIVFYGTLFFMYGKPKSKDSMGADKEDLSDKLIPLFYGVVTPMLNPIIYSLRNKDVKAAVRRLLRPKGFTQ
# Outline: as §1
# OR2T1 (Homo sapiens) = target: T3, OR2T1 (Homo sapiens) (UniProt O43869)
# T3 sequence (whole entry): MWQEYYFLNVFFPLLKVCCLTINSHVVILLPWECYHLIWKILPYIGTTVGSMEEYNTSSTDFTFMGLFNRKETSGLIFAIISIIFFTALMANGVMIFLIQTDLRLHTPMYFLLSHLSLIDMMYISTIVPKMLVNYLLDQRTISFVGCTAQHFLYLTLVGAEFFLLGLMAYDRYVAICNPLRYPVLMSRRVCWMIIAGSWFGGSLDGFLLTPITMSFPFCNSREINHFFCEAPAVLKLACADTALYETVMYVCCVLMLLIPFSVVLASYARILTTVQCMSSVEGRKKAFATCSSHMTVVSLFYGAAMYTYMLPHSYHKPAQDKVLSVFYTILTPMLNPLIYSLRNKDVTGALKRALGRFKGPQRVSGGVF
# Outline: as §1
# OR2T10 (Homo sapiens) = target: T4, OR2T10 (Homo sapiens) (UniProt Q8NGZ9)
# T4 sequence (whole entry): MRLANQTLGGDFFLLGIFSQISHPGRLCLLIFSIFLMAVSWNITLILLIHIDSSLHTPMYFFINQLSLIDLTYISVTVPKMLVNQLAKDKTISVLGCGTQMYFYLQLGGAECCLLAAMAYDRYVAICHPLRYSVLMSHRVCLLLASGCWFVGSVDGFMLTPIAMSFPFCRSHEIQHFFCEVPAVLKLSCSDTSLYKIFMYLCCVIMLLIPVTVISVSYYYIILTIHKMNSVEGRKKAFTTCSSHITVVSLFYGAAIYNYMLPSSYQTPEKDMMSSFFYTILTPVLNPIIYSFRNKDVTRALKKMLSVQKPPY
# Outline: as §1
# OR2M7 [5] = test system: OR2M7
# Outline: as §1
# Target sequence in this assay (as listed by the source): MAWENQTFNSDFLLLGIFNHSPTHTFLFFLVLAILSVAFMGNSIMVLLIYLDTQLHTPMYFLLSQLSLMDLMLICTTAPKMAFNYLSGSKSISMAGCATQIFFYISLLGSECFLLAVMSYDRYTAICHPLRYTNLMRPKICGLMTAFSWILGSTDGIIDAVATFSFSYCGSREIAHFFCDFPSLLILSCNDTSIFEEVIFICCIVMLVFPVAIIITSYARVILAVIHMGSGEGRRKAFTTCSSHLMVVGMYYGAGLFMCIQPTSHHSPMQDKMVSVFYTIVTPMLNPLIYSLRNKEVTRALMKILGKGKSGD
# OR2M7 [6] = test system: OR2M7; remark: listed apart in the source
# Outline: as §1
# Target sequence in this assay (as listed by the source): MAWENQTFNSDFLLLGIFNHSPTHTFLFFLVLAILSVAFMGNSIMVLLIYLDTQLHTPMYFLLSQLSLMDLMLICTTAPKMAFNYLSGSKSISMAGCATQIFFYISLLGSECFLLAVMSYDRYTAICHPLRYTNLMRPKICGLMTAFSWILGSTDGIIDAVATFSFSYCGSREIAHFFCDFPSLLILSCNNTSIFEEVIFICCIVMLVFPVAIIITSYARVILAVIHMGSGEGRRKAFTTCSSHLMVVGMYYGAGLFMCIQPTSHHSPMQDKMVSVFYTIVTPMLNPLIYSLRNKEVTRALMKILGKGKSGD
# 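Note: active if original authors judged signal statistically different from baseline.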
# Chain of OR2M5 V105T (as listed by the source, stated change not applied): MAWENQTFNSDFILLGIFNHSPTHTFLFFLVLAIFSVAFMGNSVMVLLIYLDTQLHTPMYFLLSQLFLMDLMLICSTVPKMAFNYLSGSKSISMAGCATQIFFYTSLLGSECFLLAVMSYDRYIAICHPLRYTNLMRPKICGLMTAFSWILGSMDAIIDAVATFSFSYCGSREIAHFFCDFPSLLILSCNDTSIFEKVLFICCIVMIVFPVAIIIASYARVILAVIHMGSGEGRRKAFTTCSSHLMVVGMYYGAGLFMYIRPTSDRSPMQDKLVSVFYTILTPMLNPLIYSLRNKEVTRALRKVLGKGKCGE
# Chain of OR2M5 L273M (as listed by the source, stated change not applied): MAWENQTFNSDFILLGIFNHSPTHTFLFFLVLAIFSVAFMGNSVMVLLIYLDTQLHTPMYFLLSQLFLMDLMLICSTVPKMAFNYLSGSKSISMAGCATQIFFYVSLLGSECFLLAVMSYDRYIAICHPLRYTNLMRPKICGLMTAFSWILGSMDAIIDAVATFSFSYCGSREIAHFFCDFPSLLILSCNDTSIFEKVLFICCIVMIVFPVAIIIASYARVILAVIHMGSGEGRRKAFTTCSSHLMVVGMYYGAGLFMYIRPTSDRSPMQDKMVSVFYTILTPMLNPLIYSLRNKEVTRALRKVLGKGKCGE
# Chain of OR2M5 V198I (as listed by the source, stated change not applied): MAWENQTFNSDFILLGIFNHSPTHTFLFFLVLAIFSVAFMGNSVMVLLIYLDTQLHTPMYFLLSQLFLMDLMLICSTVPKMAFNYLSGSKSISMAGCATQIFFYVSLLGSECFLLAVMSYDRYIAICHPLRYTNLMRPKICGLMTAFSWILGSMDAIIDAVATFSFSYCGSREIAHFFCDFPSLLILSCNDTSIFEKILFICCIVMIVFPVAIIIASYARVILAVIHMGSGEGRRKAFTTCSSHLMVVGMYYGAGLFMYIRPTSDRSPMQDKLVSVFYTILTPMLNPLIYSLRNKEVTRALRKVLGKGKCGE
# Chain of OR2M5 S119A (as listed by the source, stated change not applied): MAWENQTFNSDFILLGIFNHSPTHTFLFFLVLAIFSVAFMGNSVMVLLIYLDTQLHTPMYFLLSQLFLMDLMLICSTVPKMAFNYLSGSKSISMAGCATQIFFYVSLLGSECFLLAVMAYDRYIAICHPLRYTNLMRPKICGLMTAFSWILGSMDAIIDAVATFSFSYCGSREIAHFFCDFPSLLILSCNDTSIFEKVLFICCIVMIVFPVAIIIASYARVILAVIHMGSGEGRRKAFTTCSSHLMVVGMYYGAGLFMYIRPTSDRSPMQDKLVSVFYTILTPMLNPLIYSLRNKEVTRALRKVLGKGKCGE
# Chain of OR2M5 M154T (as listed by the source, stated change not applied): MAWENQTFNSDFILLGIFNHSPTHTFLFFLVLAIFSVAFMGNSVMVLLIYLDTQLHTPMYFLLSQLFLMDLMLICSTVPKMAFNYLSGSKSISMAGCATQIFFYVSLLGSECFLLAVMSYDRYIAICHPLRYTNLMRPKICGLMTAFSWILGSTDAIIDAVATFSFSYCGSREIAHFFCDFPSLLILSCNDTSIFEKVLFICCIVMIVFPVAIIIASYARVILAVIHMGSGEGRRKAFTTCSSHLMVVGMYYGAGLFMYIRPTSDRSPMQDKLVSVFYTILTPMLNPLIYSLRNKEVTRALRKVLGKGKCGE
# Chain of OR2M5 G255A (as listed by the source, stated change not applied): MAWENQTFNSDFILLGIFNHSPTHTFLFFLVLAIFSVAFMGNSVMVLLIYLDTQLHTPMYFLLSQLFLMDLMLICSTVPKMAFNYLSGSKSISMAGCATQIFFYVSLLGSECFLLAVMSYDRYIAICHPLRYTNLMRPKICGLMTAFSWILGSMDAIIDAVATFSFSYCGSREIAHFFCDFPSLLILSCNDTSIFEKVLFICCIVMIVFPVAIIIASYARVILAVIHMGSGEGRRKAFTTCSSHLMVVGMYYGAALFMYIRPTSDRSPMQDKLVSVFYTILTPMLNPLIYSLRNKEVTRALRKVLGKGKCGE
structure (smiles),measurement,setting,value
CCC(S)C(C)CO (stereo not drawn),odorant receptor agonist call,OR2M5 G255A,inactive
same,odorant receptor agonist call,OR2M5 L273M,inactive
same,odorant receptor agonist call,OR2M5 M154T,inactive
same,odorant receptor agonist call,OR2M5 S119A,inactive
same,odorant receptor agonist call,[1],inactive
same,odorant receptor agonist call,[2],inactive
same,odorant receptor agonist call,OR2M5 V105T A156G G255A,inactive
same,odorant receptor agonist call,[3],inactive
same,odorant receptor agonist call,OR2M5 V105T A156G,inactive
same,odorant receptor agonist call,OR2M5 V105T G255H,inactive
same,odorant receptor agonist call,OR2M5 V105T M154T G255A,inactive
same,odorant receptor agonist call,[4],inactive
same,odorant receptor agonist call,OR2M5 V105T,inactive
same,odorant receptor agonist call,OR2M5 V198I,inactive
same,odorant receptor agonist call,OR2M7 (Homo sapiens),inactive
same,odorant receptor agonist call,OR2S2 (Homo sapiens),inactive
same,odorant receptor agonist call,OR2T1 (Homo sapiens),inactive
same,odorant receptor agonist call,OR2T10 (Homo sapiens),inactive
c1ccccc1,odorant receptor agonist call,OR2M7 (Homo sapiens),inactive
O=C1CCOc2ccccc21,odorant receptor agonist call,OR2M7 (Homo sapiens),inactive
CCCCCCCCCO,odorant receptor agonist call,OR2M7 (Homo sapiens),inactive
CCCCCCC(C)=O,odorant receptor agonist call,OR2M7 (Homo sapiens),inactive
CC12CCC(CC1=O)C2(C)C (stereo not drawn),odorant receptor agonist call,OR2M7 (Homo sapiens),inactive
CCCCCCCCC(=O)O,odorant receptor agonist call,OR2M7 (Homo sapiens),inactive
O=C1Cc2ccccc2O1,odorant receptor agonist call,OR2M7 (Homo sapiens),inactive
O=c1ccc2ccccc2o1,odorant receptor agonist call,OR2M7 (Homo sapiens),inactive
CC(=O)OCC=C(C)C,odorant receptor agonist call,OR2M7 (Homo sapiens),inactive
CCCCCCCCS,odorant receptor agonist call,OR2M7 (Homo sapiens),inactive
CCCCOC(=O)C(C)OC(=O)CCC (stereo not drawn),odorant receptor agonist call,OR2M7 (Homo sapiens),inactive
CCCCCCCCCC(=O)[O-].[H+],odorant receptor agonist call,OR2M7 (Homo sapiens),inactive
CCCCCCC(=O)[O-].[H+],odorant receptor agonist call,OR2M7 (Homo sapiens),inactive
CCCCCCOC(C)=O,odorant receptor agonist call,OR2M7 (Homo sapiens),inactive
CC(=O)Oc1ccccc1,odorant receptor agonist call,OR2M7 (Homo sapiens),inactive
CCCCCCCC(C)=O,odorant receptor agonist call,OR2M7 (Homo sapiens),inactive
C=C(C)C1CCC(C)C(=O)C1 (stereo not drawn),odorant receptor agonist call,OR2M7 (Homo sapiens),inactive
CCCCCC=O,odorant receptor agonist call,OR2M7 (Homo sapiens),inactive
CCOC(=O)C(C)C,odorant receptor agonist call,OR2M7 (Homo sapiens),inactive
CCCCCO,odorant receptor agonist call,OR2M7 (Homo sapiens),inactive
CCCCC(C)=O,odorant receptor agonist call,OR2M7 (Homo sapiens),inactive
CCC(=O)O,odorant receptor agonist call,OR2M7 (Homo sapiens),inactive
CC(C)=CCCC(C)CCO (stereo not drawn),odorant receptor agonist call,OR2M7 (Homo sapiens),active
CCC(=O)C(=O)CC,odorant receptor agonist call,OR2M7 (Homo sapiens),inactive
CCCCOC=O,odorant receptor agonist call,OR2M7 (Homo sapiens),inactive
CCC(C(=O)O)c1ccccc1 (stereo not drawn),odorant receptor agonist call,OR2M7 (Homo sapiens),inactive
CCC1OC(C)=C(O)C1=O (stereo not drawn),odorant receptor agonist call,OR2M7 (Homo sapiens),inactive
same,odorant receptor agonist call,OR2S2 (Homo sapiens),inactive
same,odorant receptor agonist call,OR2T1 (Homo sapiens),inactive
same,odorant receptor agonist call,OR2T10 (Homo sapiens),inactive
C=CCOC(=O)CCCCCC,odorant receptor agonist call,OR2M7 (Homo sapiens),inactive
CCCC(C)=O,odorant receptor agonist call,OR2M7 (Homo sapiens),inactive
CCCCC(=O)O,odorant receptor agonist call,OR2M7 (Homo sapiens),inactive
CCCCCCCC(=O)[O-].[H+],odorant receptor agonist call,OR2M7 (Homo sapiens),inactive
CC1=C(O)C(=O)OC1C (stereo not drawn),odorant receptor agonist call,OR2M7 (Homo sapiens),inactive
same,odorant receptor agonist call,OR2S2 (Homo sapiens),inactive
same,odorant receptor agonist call,OR2T1 (Homo sapiens),inactive
same,odorant receptor agonist call,OR2T10 (Homo sapiens),inactive
CCCC(S)CCOC(C)=O (stereo not drawn),odorant receptor agonist call,OR2M7 (Homo sapiens),inactive
same,odorant receptor agonist call,OR2S2 (Homo sapiens),inactive
same,odorant receptor agonist call,OR2T1 (Homo sapiens),inactive
same,odorant receptor agonist call,OR2T10 (Homo sapiens),inactive
Cc1cnc(C)c(C)n1,odorant receptor agonist call,OR2M7 (Homo sapiens),inactive
same,odorant receptor agonist call,OR2S2 (Homo sapiens),inactive
same,odorant receptor agonist call,OR2T1 (Homo sapiens),inactive
same,odorant receptor agonist call,OR2T10 (Homo sapiens),inactive
O=C(c1ccccc1)c1ccccc1,odorant receptor agonist call,OR2M7 (Homo sapiens),inactive
CCC1OC(=O)C(O)=C1C (stereo not drawn),odorant receptor agonist call,OR2M7 (Homo sapiens),inactive
same,odorant receptor agonist call,OR2S2 (Homo sapiens),inactive
same,odorant receptor agonist call,OR2T1 (Homo sapiens),inactive
same,odorant receptor agonist call,OR2T10 (Homo sapiens),inactive
CCCCCC1=C(C)CCC1=O,odorant receptor agonist call,OR2M7 (Homo sapiens),inactive
CCCCCC(=O)C(C)C(C)=O (stereo not drawn),odorant receptor agonist call,OR2M7 (Homo sapiens),inactive
same,odorant receptor agonist call,OR2S2 (Homo sapiens),inactive
same,odorant receptor agonist call,OR2T1 (Homo sapiens),inactive
same,odorant receptor agonist call,OR2T10 (Homo sapiens),inactive
CCCCCCCCO,odorant receptor agonist call,OR2M7 (Homo sapiens),inactive
CCCCCCCCCS,odorant receptor agonist call,OR2M7 (Homo sapiens),inactive
CCCCCC(=O)CC,odorant receptor agonist call,OR2M7 (Homo sapiens),inactive
CC(C)=CCCC(C)=CCO,odorant receptor agonist call,OR2M7 (Homo sapiens),active
same,odorant receptor agonist call,OR2M7 [5],active
same,odorant receptor agonist call,OR2M7 [6],inactive
same,odorant receptor agonist call,OR2T10 (Homo sapiens),inactive
CCCCCOC(=O)CCCCC,odorant receptor agonist call,OR2M7 (Homo sapiens),inactive
CC1CCCCCCCCCCCCC(=O)C1 (stereo not drawn),odorant receptor agonist call,OR2M7 (Homo sapiens),inactive
same,odorant receptor agonist call,OR2S2 (Homo sapiens),inactive
same,odorant receptor agonist call,OR2T1 (Homo sapiens),inactive
same,odorant receptor agonist call,OR2T10 (Homo sapiens),inactive
CCCCCCCCCCO,odorant receptor agonist call,OR2M7 (Homo sapiens),inactive
CCCCCCC=CCCC=O,odorant receptor agonist call,OR2M7 (Homo sapiens),inactive
same,odorant receptor agonist call,OR2S2 (Homo sapiens),inactive
same,odorant receptor agonist call,OR2T1 (Homo sapiens),inactive
same,odorant receptor agonist call,OR2T10 (Homo sapiens),inactive
CCCCC(=O)CC,odorant receptor agonist call,OR2M7 (Homo sapiens),inactive
CC(CO)CS (stereo not drawn),odorant receptor agonist call,OR2M7 (Homo sapiens),inactive
same,odorant receptor agonist call,OR2S2 (Homo sapiens),inactive
same,odorant receptor agonist call,OR2T1 (Homo sapiens),inactive
same,odorant receptor agonist call,OR2T10 (Homo sapiens),inactive
CCCCCCCO,odorant receptor agonist call,OR2M7 (Homo sapiens),inactive
CCCCCCO,odorant receptor agonist call,OR2M7 (Homo sapiens),inactive
CC1=C(O)C(=O)C(C)O1 (stereo not drawn),odorant receptor agonist call,OR2M7 (Homo sapiens),inactive
same,odorant receptor agonist call,OR2S2 (Homo sapiens),inactive
same,odorant receptor agonist call,OR2T1 (Homo sapiens),inactive
same,odorant receptor agonist call,OR2T10 (Homo sapiens),inactive
COc1cc(C(=O)O)ccc1O,odorant receptor agonist call,OR2M7 (Homo sapiens),inactive
CCCC(=O)C(C)=O,odorant receptor agonist call,OR2M7 (Homo sapiens),inactive
CCCCCC(S)C(C)CO (stereo not drawn),odorant receptor agonist call,OR2M7 (Homo sapiens),inactive
same,odorant receptor agonist call,OR2S2 (Homo sapiens),inactive
same,odorant receptor agonist call,OR2T1 (Homo sapiens),inactive
same,odorant receptor agonist call,OR2T10 (Homo sapiens),inactive
